From article PMC2947205 (Science (New York, N.Y.), 2009)
Read-outs that look alike come from different tables or passages of the source.

Columns and labels:
sigma-2 receptor [1] = target: T1, sigma-2 receptor (Homo sapiens, UniProt Q5BJF2); test: Sigma-2 receptor binding
sigma-1 receptor [2] = target: T2, sigma-1 receptor (Homo sapiens, UniProt Q99720); test: Competition binding against
sigma-1 receptor [3] = target: T2, sigma-1 receptor; conditions: read-out: sigma-1 Kd; cited from earlier work
sigma-1 receptor [4] = target: T3, sigma-1 receptor (Rattus norvegicus, UniProt Q9R0C9); test: Protection of [125I]IAF photolabeling of sigma-1 receptor in rat liver membranes; format: binding; conditions: for protection of [125I]IAF photolabeling of the sigma-1 receptor: 1 nM [125I]IAF
T3 sequence (Q9R0C9 whole entry): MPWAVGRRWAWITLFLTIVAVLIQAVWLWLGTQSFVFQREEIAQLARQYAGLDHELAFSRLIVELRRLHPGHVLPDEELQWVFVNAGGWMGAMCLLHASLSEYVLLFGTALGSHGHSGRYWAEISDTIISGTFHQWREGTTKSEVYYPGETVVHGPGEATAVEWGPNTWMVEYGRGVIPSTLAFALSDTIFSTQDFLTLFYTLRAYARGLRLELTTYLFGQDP

sigma-2 receptor [5] = target: T4, sigma-2 receptor (Rattus norvegicus, UniProt Q5U3Y7); test: Protection of [125I]IAF photolabeling of sigma-2 receptor in rat liver membranes; format: binding; conditions: for protection of [125I]IAF sigma-2 receptor photolabeling: 1 nM [125I]IAF
T4 sequence (Q5U3Y7 1-176): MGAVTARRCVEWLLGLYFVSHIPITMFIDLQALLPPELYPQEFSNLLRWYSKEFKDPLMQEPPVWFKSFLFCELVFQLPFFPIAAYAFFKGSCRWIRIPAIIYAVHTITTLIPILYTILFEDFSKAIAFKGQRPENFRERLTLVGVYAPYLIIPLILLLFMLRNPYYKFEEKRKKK

sigma-1 receptor [6] = target: T3, sigma-1 receptor; test: Protection of [125I]-IACoc photolabeling in rat liver membranes; format: binding; conditions: for protection against sigma-1 receptor [125I]-IACoc photolabeling (in words): even at these high concentrations (50 and 100 μM); for protection of [125I]-IACoc photolabeling of the 26-kD sigma-1 receptor: 1 nM [125I]-IACoc
sigma-2 receptor [7] = target: T1, sigma-2 receptor; conditions: read-out: sigma-2 Kd; cited from earlier work
sigma-1 receptor KO mice = test: Open-field assay, sigma-1 receptor KO mice; format: in vivo, mouse; conditions: 3 mg/kg, ip, n = 6
WT mice = test: Open-field assay, WT mice; format: in vivo, mouse
[8] = tested on: WT neonatal cardiac myocytes; test: Patch-clamp INa in WT neonatal cardiac myocytes; format: cell-based; conditions: Mus musculus, read-out: inhibition of INa
Method in brief: (§1)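 Neonatal cardiac myocytes came from wild-type and sigma-1 receptor knock-out mice. INa was evoked by steps from −80 to −10 mV and recorded in the absence of, during and after washout of 100 μM test compound.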

[9] = tested on: human cardiac Na+ channel hNav1.5; test: Patch-clamp INa in HEK293 cells stably expressing hNav1.5; format: cell-based; conditions: 100 μM, steps from −80 to −10 mV, n = 3
Method in brief: (§2)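 Whole-cell INa was recorded in hNav1.5-expressing cells (HEK293; COS-7 transiently transfected). Currents were evoked by steps from −80 to −10 mV before, during and after washout of 100 μM test compound. Inhibition was derived from peak INa, reported as mean ± SEM of n = 3 cells.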

KO myocytes = test: Patch-clamp INa in sigma-1 receptor KO neonatal cardiac myocytes; format: cell-based, mouse; conditions: 100 μM, n = 7
Method in brief: as §1

[10] = tested on: human cardiac Na+ channel hNav1.5; test: Patch-clamp INa in COS-7 cells transiently transfected with hNav1.5; format: cell-based; conditions: 100 μM, n = 3
Method in brief: as §2

T2 sequence (Q99720 whole entry, species assumed): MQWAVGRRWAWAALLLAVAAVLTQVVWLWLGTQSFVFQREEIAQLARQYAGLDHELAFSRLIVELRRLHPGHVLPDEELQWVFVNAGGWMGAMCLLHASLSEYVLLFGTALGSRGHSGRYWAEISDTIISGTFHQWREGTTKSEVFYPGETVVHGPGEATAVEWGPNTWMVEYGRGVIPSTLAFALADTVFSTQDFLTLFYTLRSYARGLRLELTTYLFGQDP
T1 sequence (Q5BJF2 whole entry, species assumed): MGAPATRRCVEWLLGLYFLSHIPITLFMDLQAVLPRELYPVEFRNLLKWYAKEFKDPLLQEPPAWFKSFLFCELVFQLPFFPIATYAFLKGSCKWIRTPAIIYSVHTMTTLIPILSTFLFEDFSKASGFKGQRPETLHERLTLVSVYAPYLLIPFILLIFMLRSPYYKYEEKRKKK

## NCCc1ccccc1 [phenethylamine]
sigma-2 receptor [1]
  Kd: 7.31 µM
sigma-1 receptor [2]
  Kd: 97.4 µM

## COC(=O)C1C(OC(=O)c2ccc(N=[N+]=[N-])c(I)c2)CC2CCC1N2C (stereo not shown) [[^125I]-IACoc, 3-[^125I]iodo-4-azidococaine]
sigma-1 receptor [3]
  Kd: 0.000126 µM

## CC(C)=CCN1CC[C@]2(C)c3cc(O)ccc3C[C@H]1[C@H]2C [(+)-pentazocine, reference compound]
sigma-1 receptor [4]; 10 μM, [125I]-IACoc or [125I]IAF
  protection of sigma-1 receptor photolabeling (in words): protected

## NCCc1c[nH]c2ccccc12 [tryptamine]
sigma-2 receptor [1]
  Kd: 4.91 µM
sigma-1 receptor [2]
  Kd: 431 µM
sigma-2 receptor [5]; 10 μM
  protection of [125I]IAF sigma-2 receptor photolabeling: 47%
sigma-2 receptor [5]; 50 μM
  protection of [125I]IAF sigma-2 receptor photolabeling: 78%
sigma-2 receptor [5]; 100 μM
  protection of [125I]IAF sigma-2 receptor photolabeling: 79%
sigma-1 receptor [6]
  protection against sigma-1 receptor [125I]-IACoc photolabeling (in words): protected minimally

## NCCc1ccc(O)cc1 [tyramine]
sigma-1 receptor [2]
  Kd: > 30000 µM

## CNCCc1ccc(O)cc1 [N-methyltyramine]
sigma-2 receptor [1]; read-out: sigma-2 receptor Kd
  Kd: 6.61 µM

## CC1CN(CCCc2ccc(N=[N+]=[N-])c(I)c2)CC(C)O1 (stereo not shown) [[^125I]IAF, 1-N-(2′,6′-dimethyl-morpholino)-3-(4-azido-3-[^125I]iodo-phenyl) propane]
sigma-2 receptor [7]
  Kd: 2.78 µM
sigma-1 receptor [3]
  Kd: 0.194 µM

## CN[C@@H](C)Cc1ccccc1 [methamphetamine, reference compound]
sigma-1 receptor KO mice
  hypermobility in open-field assay (in words): induced hypermobility
WT mice; 3 mg/kg, ip, n = 6
  hypermobility in open-field assay (in words): induced hypermobility

## CNCCc1c[nH]c2ccccc12 [N-methyltryptamine]
sigma-1 receptor [6]
  protection against sigma-1 receptor [125I]-IACoc photolabeling (in words): protected minimally

## CN(C)CCc1c[nH]c2ccccc12 [DMT, N,N-dimethyltryptamine]
sigma-1 receptor [4]; 10 μM
  protection of [125I]IAF photolabeling of the sigma-1 receptor: 31%
sigma-1 receptor [4]; 50 μM
  protection of [125I]IAF photolabeling of the sigma-1 receptor: 43%
sigma-1 receptor [4]; 100 μM
  protection of [125I]IAF photolabeling of the sigma-1 receptor: 69%
[8]
  inhibition at 100 µM: 29 ± 3%
sigma-1 receptor [6]; 50 μM
  protection of [125I]-IACoc photolabeling of the 26-kD sigma-1 receptor: 61%
sigma-1 receptor [6]; 100 μM
  protection of [125I]-IACoc photolabeling of the 26-kD sigma-1 receptor: ~100%
WT mice; 2 mg/kg ip, 2 hours after pargyline (75 mg/kg, ip), n = 12
  distance traveled in open-field assay (hypermobility): 7025 ± 524.1 cm
[9]
  inhibition of INa: 62 ± 3%
KO myocytes
  reduction of INa: 7 ± 2%
[10]
  inhibition of INa: 22 ± 4%

## O=C(CCCN1CCC(O)(c2ccc(Cl)cc2)CC1)c1ccc(F)cc1 [haloperidol, reference compound]
sigma-2 receptor [5]; 10 μM, [125I]IAF
  protection of sigma-2 receptor photolabeling (in words): protected
